Assay results as given in ChEMBL document CHEMBL2375313, “Synthesis, in vitro antitumor evaluation and DNA-binding study of novel tetrahydroquinolines and some derived tricyclic and tetracyclic ring systems” (Eur J Med Chem, 2013).
Activity calls are given as the source filed them. The calls are words filed in the database; no cut-off is given here.

How the values were obtained:
SNB-75 = assay: Cytotoxicity against human SNB75 cells assessed as growth inhibition at 10 uM after 48 hrs by sulphorhodamine B assay; format: functional; conditions: SNB-75, 48 h, read-out: GI
How it was run: (§1)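 NCI-60 one-dose screen per the NCI Drug Evaluation Branch protocol. Cells given a single 10 µM concentration with 48 h continuous exposure. Growth estimated by sulphorhodamine B protein assay. Result expressed as percentage growth inhibition relative to untreated growth.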

IGROV-1 = assay: Cytotoxicity against human IGROV1 cells assessed as growth inhibition at 10 uM after 48 hrs by sulphorhodamine B assay; format: functional; conditions: IGROV-1, 48 h, read-out: GI; how it was run: as §1
HCT-15 = assay: Cytotoxicity against human HCT15 cells assessed as growth inhibition at 10 uM after 48 hrs by sulphorhodamine B assay; format: functional; conditions: HCT-15, 48 h, read-out: GI; how it was run: as §1
[1] = Cytotoxicity against human colon cancer cells after 48 hrs by sulphorhodamine B assay; format: functional; conditions: Cancer cell lines
LOX IMVI = assay: Cytotoxicity against human LOXIMVI cells assessed as growth inhibition at 10 uM after 48 hrs by sulphorhodamine B assay; format: functional; conditions: read-out: GI; how it was run: as §1
[2] = Cytotoxicity against human breast cancer cells after 48 hrs by sulphorhodamine B assay; format: functional; conditions: Cancer cell lines
M14 = assay: Cytotoxicity against human M14 cells assessed as growth inhibition at 10 uM after 48 hrs by sulphorhodamine B assay; format: functional; conditions: M14, 48 h, read-out: GI; how it was run: as §1
[3] = Cytotoxicity against human prostate cancer cells after 48 hrs by sulphorhodamine B assay; format: functional; conditions: Cancer cell lines
[4] = Cytotoxicity against human renal cancer cells after 48 hrs by sulphorhodamine B assay; format: functional; conditions: Cancer cell lines
T47D = assay: Cytotoxicity against human T47D cells assessed as growth inhibition at 10 uM after 48 hrs by sulphorhodamine B assay; format: functional; conditions: read-out: GI; how it was run: as §1
[5] = Cytotoxicity against human non-small cell lung cancer cells after 48 hrs by sulphorhodamine B assay; format: functional; conditions: Cancer cell lines
[6] = Cytotoxicity against human ovarian cancer cells after 48 hrs by sulphorhodamine B assay; format: functional; conditions: Cancer cell lines
[7] = Cytotoxicity against human leukemia cells after 48 hrs by sulphorhodamine B assay; format: functional; conditions: Leukemia cell
[8] = Binding affinity to DNA (unknown origin) at 5 mg/mL by RP-TLC plate analysis
How it was run: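 Reversed-phase C18 TLC plates pre-developed in methanol/water 8:2. Compound spotted at origin (5 mg/mL in methanol), then DNA (1 mg/mL in water/methanol 8:2) applied at the same spot. Plates developed in the same eluent; DNA located by anisaldehyde spray (blue). Ethidium bromide as positive control.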

SK-OV-3 = assay: Cytotoxicity against human SKOV3 cells assessed as growth inhibition at 10 uM after 48 hrs by sulphorhodamine B assay; format: functional; conditions: SK-OV-3, 48 h, read-out: GI; how it was run: as §1
[9] = Cytotoxicity against human melanoma cells after 48 hrs by sulphorhodamine B assay; format: functional; conditions: Melanoma cell
PC-3 = assay: Cytotoxicity against human PC3 cells assessed as growth inhibition at 10 uM after 48 hrs by sulphorhodamine B assay; format: functional; conditions: PC-3, 48 h, read-out: GI; how it was run: as §1
A549 = assay: Cytotoxicity against human A549 cells assessed as growth inhibition at 10 uM after 48 hrs by sulphorhodamine B assay; format: functional; conditions: A549, 48 h, read-out: GI; how it was run: as §1
[10] = Cytotoxicity against human CNS cancer cells after 48 hrs by sulphorhodamine B assay; format: functional; conditions: Cancer cell lines
[11] = read-out: LC50 (the source's name)

CC1CCCc2c1nc1nc(SCC(=O)c3ccccc3)nc(N)c1c2-c1ccc(Cl)cc1 (configuration not stated)
inhibition of growth at 10 µM (SNB-75): < 10% | inhibition of growth at 10 µM (IGROV-1): < 10% | inhibition of growth at 10 µM (HCT-15): 71.5% | GI50 [1]: > 100 µM | TGI [1]: 86.5 µM | CC50 [1, 11]: > 100 µM | inhibition of growth at 10 µM (LOX IMVI): 14.6% | GI50 [2]: 79.3 µM | TGI [2]: 89.6 µM | CC50 [2, 11]: > 100 µM | inhibition of growth at 10 µM (M14): 35% | GI50 [3]: 75.5 µM | LC50 [3]: > 100 µM | TGI [3]: > 100 µM | GI50 [4]: 51.8 µM | LC50 [4]: > 100 µM | TGI [4]: > 100 µM | inhibition of growth at 10 µM (T47D): 72.6% | GI50 [5]: 46.1 µM | TGI [5]: > 100 µM | CC50 [5, 11]: > 100 µM | GI50 [6]: 80.6 µM | TGI [6]: 95.5 µM | CC50 [6, 11]: > 100 µM | GI50 [7]: 34.7 µM | LC50 [7]: 93.3 µM | TGI [7]: 65.1 µM | Activity [8]: Active | inhibition of growth at 10 µM (SK-OV-3): < 10% | GI50 [9]: 58 µM | TGI [9]: > 100 µM | CC50 [9, 11]: > 100 µM | inhibition of growth at 10 µM (PC-3): 66.8% | inhibition of growth at 10 µM (A549): 17.6% | GI50 [10]: 62.3 µM | LC50 [10]: > 100 µM | TGI [10]: 84.1 µM

CCSc1nc(N)c2c(-c3ccc(Cl)cc3)c3c(nc2n1)C(C)CCC3 (configuration not stated)
inhibition of growth at 10 µM (SNB-75): 33% | inhibition of growth at 10 µM (IGROV-1): 39% | inhibition of growth at 10 µM (HCT-15): 18.8% | inhibition of growth at 10 µM (LOX IMVI): < 10% | inhibition of growth at 10 µM (M14): < 10% | inhibition of growth at 10 µM (T47D): 39.5% | Activity [8]: Active | inhibition of growth at 10 µM (SK-OV-3): 15.2% | inhibition of growth at 10 µM (PC-3): 25.3% | inhibition of growth at 10 µM (A549): 18.1%
